From ChEMBL document CHEMBL1125365, “Acyl-CoA:cholesterol O-acyl transferase (ACAT) inhibitors. 1. 2-(Alkylthio)-4,5-diphenyl-1H-imidazoles as potent inhibitors of ACAT” (J Med Chem, 1992)

Columns and labels:
Rattus norvegicus = assay: Tested in vivo for anti-hypercholesterolaemic activity in male Sprague-Dawley rat.; format: functional
In short: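 Compound was given at 0.03% w/w in the diet (about 30 mg/kg/day). Basal-diet rats (n = 4) gave a baseline that was subtracted. Plasma cholesterol was measured enzymatically, and the result was expressed as percent change versus undosed controls.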

[1] = target: T1, Sterol O-acyltransferase 1 (Rattus norvegicus) (UniProt O70536); assay: Tested in vitro for acyl coenzyme A:cholesterol acyltransferase (ACAT) activity in rat liver microsome at a concentration of 1 micro g/mL; format: microsomes
T1 sequence (whole entry): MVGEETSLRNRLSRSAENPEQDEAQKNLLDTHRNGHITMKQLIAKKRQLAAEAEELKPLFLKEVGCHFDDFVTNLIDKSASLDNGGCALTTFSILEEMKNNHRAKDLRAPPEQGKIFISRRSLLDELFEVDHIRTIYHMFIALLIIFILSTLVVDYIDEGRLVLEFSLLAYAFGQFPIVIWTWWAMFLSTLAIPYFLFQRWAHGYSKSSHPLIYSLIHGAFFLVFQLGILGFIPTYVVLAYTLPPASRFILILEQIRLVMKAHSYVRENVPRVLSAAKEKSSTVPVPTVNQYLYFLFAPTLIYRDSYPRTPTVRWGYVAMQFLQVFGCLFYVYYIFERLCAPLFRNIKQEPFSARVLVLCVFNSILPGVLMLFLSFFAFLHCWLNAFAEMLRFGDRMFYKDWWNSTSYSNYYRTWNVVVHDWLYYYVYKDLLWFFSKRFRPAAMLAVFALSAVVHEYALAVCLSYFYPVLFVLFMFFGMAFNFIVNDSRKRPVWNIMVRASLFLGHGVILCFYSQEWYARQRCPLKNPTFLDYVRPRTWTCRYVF
In short: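 Enzyme source was hepatic microsomes from cholesterol-fed rats, 60 μg microsomal protein per reaction, with 90 μM radiolabeled oleoyl-CoA. Cholesterol ester formed was separated by TLC and quantified by scintillation counting. Compounds were tested at a single fixed concentration of 1 or 10 μg/mL, and results were given as percent inhibition of enzyme activity.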

[2] = target: T2, Sterol O-acyltransferase 1 (Rattus norvegicus, UniProt O70536); assay: Inhibition of acyl coenzyme A:cholesterol acyltransferase (ACAT) activity in rat liver microsome; format: microsomes
T2 sequence (O70536 whole entry): T1 sequence (whole entry)
In short: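 The assay used rat hepatic microsomes from cholesterol-fed animals (60 μg protein) and 90 μM radiolabeled oleoyl-CoA. Cholesterol ester product was resolved by TLC and counted by scintillation. IC50 was the concentration inhibiting 50% of enzyme activity.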

[3] = target: T1, Sterol O-acyltransferase 1 (Rattus norvegicus); assay: Tested in vitro for Acyl coenzyme A:cholesterol acyltransferase (ACAT) activity in rat liver microsome at a concentration of 1 micro g/mL

Compound | inhibition [1] [%] | IC50 [2] [nM] | inhibition [3] [%] | Change (Rattus norvegicus) [%]
CCOC(CCSc1nc(-c2ccccc2)c(-c2ccccc2)[nH]1)OCC | 95 | 69 |  | 4
c1ccc(-c2nc(SCCCC3OCCCO3)[nH]c2-c2ccccc2)cc1 | 96 | 47 |  | -57
Cc1cccc(-c2nc(SC[C@H]3C[C@@](C)(O)CC(=O)O3)[nH]c2-c2cccc(C)c2)c1.Cc1cccc(-c2nc(SC[C@H]3C[C@](C)(O)CC(=O)O3)[nH]c2-c2cccc(C)c2)c1 | 94 | 64 |  | -64

Further lines, with some results ahead:

inhibition [1] [%] | IC50 [2] [nM] | inhibition [3] [%] | Compound | Change (Rattus norvegicus) [%]
 |  | 85 | CO[C@]1(C)C[C@H](O)C[C@@H](CSc2nc(-c3ccccc3)c(-c3ccccc3)[nH]2)O1 | 
95 | 100 |  | c1ccc(-c2nc(SCC3CCCCC3)[nH]c2-c2ccccc2)cc1 | -92
92 | 210 |  | c1ccc(-c2nc(SCC3CCCCO3)[nH]c2-c2ccccc2)cc1 (stereo unspecified) | -38
